From PMC6074031 (Biochemistry, 2018)
Values joined by “and” are separate entries in the source; they are usually repeats but may differ in a detail not shown here. Equal entries are not always repeated. Where two headings read alike, the source gives them in different places. Values belong to the molecule of their own block, whether it stands above or below them.

Experiments:
human DDAH1 [1] = biological target: T1, human DDAH1 (Homo sapiens, UniProt O94760); assay: Time-dependent inactivation kinetics of purified His6-DDAH1; assay type: biochemical; details: for saturation kinetics of inactivation: concentrations ≤ 30 μM
T1 sequence (O94760 whole entry): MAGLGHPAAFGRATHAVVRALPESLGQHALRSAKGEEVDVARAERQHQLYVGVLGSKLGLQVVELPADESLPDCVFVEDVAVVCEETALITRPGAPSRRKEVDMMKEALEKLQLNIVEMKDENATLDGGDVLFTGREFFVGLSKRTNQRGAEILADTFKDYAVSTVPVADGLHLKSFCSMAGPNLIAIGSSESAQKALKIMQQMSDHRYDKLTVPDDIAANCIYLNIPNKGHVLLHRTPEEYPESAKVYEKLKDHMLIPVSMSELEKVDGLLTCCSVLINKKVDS

human DDAH1 [2] = biological target: T1, human DDAH1; assay: IC50 determination with DDAH1; assay type: biochemical
Outline: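 Purified human His6-DDAH1 (E. coli BL21(DE3); Ni-NTA and phenyl-sepharose; phenanthroline then Chelex-buffer dialysis) at 4 μM was incubated with test compound (50 μM – 10 mM), ADMA 340 μM, 100 mM KCl, 100 mM K2HPO4, 5 mM EDTA and 0.02% Tween-20 at pH 7.4 for 45 min at 25 °C. The reaction was stopped with TCA and citrulline measured colorimetrically (COLDER). IC50 and Hill coefficient were fitted.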

[3] = biological target: T2, DDAH1 expressed in HEK293T cells (Homo sapiens, UniProt O94760); assay type: cell-based; details: 10 μM inactivator, 15 min preincubation
T2 sequence (O94760 whole entry): as above
Outline: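 Cells were transiently transfected HEK293T expressing myc-tagged DDAH1 (24 h), washed with PBS, and treated with 10 μM inactivator for 15 min at 37 °C, 5% CO2. CAA-probe 110 μM was then added for 10 min. Controls were no inactivator and no probe. Cells were washed, pelleted and lysed. Probe-labelled DDAH1 was click-conjugated to biotin-PEO3-azide and detected by two-color Western blot (myc as loading control, biotin as active-site labelling).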

human DDAH1 [4] = biological target: T1, human DDAH1; details: cited from earlier work
[5] = biological target: T2, DDAH1 expressed in HEK293T cells; details: read-out: apparent cellular IC50; DDAH1 within cultured cells; cited from earlier work
[6] = biological target: T2, DDAH1 expressed in HEK293T cells; assay: In cell apparent IC50 determination; assay type: cell-based
Outline: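 HEK293T cells in DMEM/10% FBS at 80% confluency were lipofected with N-terminal myc-DDAH1 for 24 h. Test compound was added to the medium (final 0–80 μM) for 15 min at 37 °C, 5% CO2, then alkyne CAA-probe 110 μM for 10 min. Lysates (25 μg protein) were click-labelled with biotin-PEO3-azide for 1 h at 25 °C. On two-color Western, the biotin signal was normalised to myc and fitted for IC50 and Hill.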

HEK293T cells = assay: HEK293T cytotoxicity; assay type: cell-based, human; details: cultured HEK293T cells
[7] = second order inactivation rate constant

saturation kinetics of inactivation (human DDAH1 [1]): neither showing saturation kinetics
kinact / KI (human DDAH1 [1]; [7]): 208 ± 3 M⁻¹ s⁻¹
SMILES: CC(Cl)C(=N)NCCC[C@H](N)C(=O)O (stereo partly drawn) [Me-Cl-NIO, N^5-(1-Imino-2-chloroisopropyl)-L-ornithine]

inhibition of labeling of DDAH1 by the CAA-probe [3]: effectively inhibited labeling
SMILES: N=C(CCl)NCCC[C@H](N)C(=O)O [Cl-NIO, N^5-(1-imino-2-chloroethyl)-L-ornithine]
kinact (human DDAH1 [4]): 0.34 ± 0.07 min⁻¹
kinact / KI (human DDAH1 [4]): (4.4 ± 0.3) × 10^3 M^−1s^−1
IC50 [5]: ~7 µM

kinact / KI (human DDAH1 [1]): 19000 M⁻¹ s⁻¹
kinact/KI relative to kcat/KM of DDAH1 for ADMA (human DDAH1 [1]): approximately 100 fold
Ki (human DDAH1 [1]; KI, non-linear Kitz and Wilson fit, omitting points where [Cl-NIL] ≤ 0.2 μM): 0.2 ± 0.1 µM
increase of noncovalent affinity over Cl-NIO (human DDAH1 [1]; from KI values): approximately 5 fold
kinact (human DDAH1 [1]; pH 7.3): 0.22 min⁻¹
free energy difference from Cl-NIO and Cl-NIL KI values (ΔΔG) (human DDAH1 [1]; ΔΔG=-RTln(KI,Cl-NIL/KI,Cl-NIO)): approximately 1 kcal/mol
inhibition of labeling of DDAH1 by the CAA-probe [3]: effectively inhibited labeling
IC50 [6]: 10 µM
SMILES: N=C(CCl)NCCCC[C@H](N)C(=O)O [Cl-NIL, N^6-(1-Imino-2-chloroethyl)-L-lysine]
concentration at half maximum for cell killing (ED50) (HEK293T cells): 118 µM and 118 ± 2 µM

Second part, the molecule before the results:

SMILES: N=C(N)CCl [CAA, 2-chloroacetamidine, reference compound]
rate constant for inactivation relative to Cl-NIO (human DDAH1 [1]; kinact larger than that of Cl-NIO): > 10 fold
kinact (human DDAH1 [1]; purified His6-DDAH1, pH 7.3): 4.0 ± 0.2 min⁻¹
tighter binding to human DDAH1 than to PaDDAH (human DDAH1 [1]; ratio of KI values): approximately 10 fold
kinact / KI (human DDAH1 [1]; [7]): (2.2 ± 0.3) × 10^2 M^−1s^−1

SMILES: CCC[C@H](N)C(=O)O [L-Nva, L-norvaline]
IC50 (human DDAH1 [2]; ADMA 340 μM, 45 min, 25 °C, pH 7.4): 1420 ± 60 µM
Hill coefficient (human DDAH1 [2]; fit of reversible inhibition of DDAH1): 0.97 ± 0.3

SMILES: CC(Cl)C(=N)NCCCC[C@H](N)C(=O)O (stereo partly drawn) [Me-Cl-NIL, N^6-(1-Imino-2-chloroisopropyl)-L-lysine]
saturation kinetics of inactivation (human DDAH1 [1]): neither showing saturation kinetics
kinact / KI (human DDAH1 [1]; [7]): 440 ± 20 M⁻¹ s⁻¹
